Measurements reported in PubChem BioAssay AID602226 (The Scripps Research Institute Molecular Screening Center, 2012).
Activity calls are given as the source filed them.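 How the source made its calls: active means average inhibition of labeled dioxin binding to the receptor of at least 10% at 10 µM; inactive means the rest.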

Test system: Aryl hydrocarbon receptor (Cavia porcellus)
Experiment: competitors of radiolabeled TCDD at AHR – cell lysate, guinea pig liver cytosol, radiometric, counter-screen for AHR activator project, late-stage follow-up (AID 602226)
Details: [3H]TCDD HAP binding; for inhibition: at 10 µM, stronger effect = higher value
Summary of the method: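 assay system = guinea pig hepatic cytosol, AHR source | input = 2 mg/mL cytosolic protein | times = 1 h binding incubation, room temperature | technique = Hydroxyapatite capture, Tween-buffer washes, then scintillation counting | read-out = percent inhibition of specific [3H]TCDD binding, TCDF-defined nonspecific subtracted | repeats = three replicates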

[1] = measured here: IC50 range lower bound
[2] = measured here: IC50 range upper bound

Structure (SMILES)	inhibition	IC50 [1]	IC50 [2]
COc1ccc(NC(=O)c2cccc3c(Br)cccc23)cc1	65%	100 nM	1000 nM
Cc1ccc(-c2cc(-c3cccs3)[nH]n2)c(O)c1	99%	–	100 nM
Cc1csc(SCC(=O)Nc2ccc(Cl)cn2)n1	9.5% (inactive)	–	–

The next lines start with the values.

inhibition	IC50 [1]	IC50 [2]	Structure (SMILES)
32%	–	–	COc1ccccc1NC(=O)c1ccc(C(=O)Nc2ccccc2OC)nc1
39%	1000 nM	–	CCOC(=O)Cc1cc(-c2ccc(O)cc2)nc2ccc3ccccc3c12
79%	100 nM	1000 nM	Cc1nc(N)nc(Nc2ccc(Cl)cc2)c1Br
